An excerpt weighted towards active compounds, which were near 1.7% of everything screened.
LMPTP block: blocks human LMPTP phosphatase. P24666. recombinant LMPTP-A, OMFP fluorogenic substrate, fluorescence intensity. inhibition, % at 20 µM. hit rate 0.22% among 360,000;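 active means compounds that cut the enzyme signal by at least half of the control window in the single-dose screen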
Target sequence (P24666 whole entry, looked up): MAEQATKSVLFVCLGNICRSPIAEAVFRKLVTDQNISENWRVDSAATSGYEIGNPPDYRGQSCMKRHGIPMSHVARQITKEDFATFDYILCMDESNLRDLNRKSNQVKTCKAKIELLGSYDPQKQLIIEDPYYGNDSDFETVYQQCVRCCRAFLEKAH
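Test system: LMPTP-A phosphatase enzyme; input: 0.625 nM LMPTP-A final; reagent: OMFP substrate, 400 µM final; compound dosing: 20 µM single dose, 3% DMSO; incubation: 50 min dark incubation at room temperature; measured by: endpoint fluorescence intensity from OMFP dephosphorylation; measure: % inhibition relative to no-enzyme and uninhibited control wells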
DNMT1 inh: DNMT1 (human) enzyme inhibition; hit rate 0.83% among 360,000; inhibition (reported as % activation of signal), % at 10 µM; DNMT1 molecular beacon, Hinp1I cleavage, fluorescence; in the data active means inhibition above about 50%
SUMO1-SIM PPI: alters human SUMO1 binding to SIM partners. P63165. SUMO1 binding to a labelled peptide, TR-FRET, 1 h. inhibition, % at 20 µM. hit rate 0.33% among 360,000; in the data active means inhibition above about 37%
Target sequence (P63165 whole entry, looked up): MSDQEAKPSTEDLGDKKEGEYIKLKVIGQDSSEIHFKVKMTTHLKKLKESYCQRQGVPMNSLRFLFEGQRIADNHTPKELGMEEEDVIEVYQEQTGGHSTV
STEP block: STEP (human) phosphatase inhibition; AID 588621; recombinant STEP, OMFP fluorogenic substrate, fluorescence; inhibition, % at 20 µM; P54829; hit rate 0.25% among 360,000;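 active means inhibition at 20 µM, scaled per plate between control wells, above about 37%, limit read from the data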
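System: isolated STEP enzyme; schedule: 20 min enzyme reaction at room temperature, protected from light; medium: Bis-Tris buffer pH 6.0, 2.5 mM DTT, 0.005% Tween 20; signal: fluorescence, 480/540 nm; dosing: single compound dose of 20 µM, 1% DMSO final; also added: OMFP substrate, 25 µM final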
Scp1 inh: inhibitors of human Scp-1 phosphatase; Q9GZU7; Recombinant Scp1, phosphopeptide, malachite green phosphate absorbance; inhibition, % at 20 µM; hit rate 0.88% among 340,000;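 active means inhibition above about 50% at 20 µM, limit read from the data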
Target sequence (Q9GZU7 76-261 limits assumed): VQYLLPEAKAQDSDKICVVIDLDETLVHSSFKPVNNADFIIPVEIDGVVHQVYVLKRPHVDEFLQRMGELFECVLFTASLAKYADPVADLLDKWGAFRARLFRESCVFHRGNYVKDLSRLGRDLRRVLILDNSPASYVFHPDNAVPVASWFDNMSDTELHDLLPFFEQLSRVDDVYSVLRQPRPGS
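Test system – truncated SCP-1 phosphatase (76-261aa) · Reagent – Phosphorylated 17-residue peptide substrate · Incubation – 45 min room-temperature reaction, 5 min colour, 30 min stabiliser · Detection – colorimetric phosphate reagent with accelerator and stabiliser, absorbance at 630 nm · Measure – % inhibition at 20 µM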
Hits are given with their value; i = inactive; nt = not tested or not shown.

SMILES	LMPTP block	DNMT1 inh	SUMO1-SIM PPI	STEP block	Scp1 inh
CNc1ccc(Br)cc(C(=O)/C=C/c2ccc(Cl)cc2Cl)c1=O	i	67.0	i	i	i
O=C1Nc2ccc(Br)cc2/C1=N\N=C\C1=C(N2CCOCC2)C(=C/c2ccccc2)/CC1	i	i	i	i	64
CN1OC[C@@H]2CN(C(=S)NCCc3ccccc3)[C@H](c3ccccc3Br)C[C@@H]21	i	i	i	i	nt
CSCCOC(=O)c1[nH]c2c(c1C)C(=O)CC(c1ccco1)C2 (stereo not drawn)	i	i	i	i	75
CCOC(=O)C1(Cc2ccccc2)C(=O)Nc2ccccc21 (stereo not drawn)	i	i	i	i	i
CCOc1ccc(NC(=O)CN(C)C(=O)c2cc(-c3ccco3)nc3ccccc23)cc1OCC	i	i	i	i	i
Cc1ccc(NC(=O)/C=C\C(=O)NCC(=O)O)cc1C	i	i	i	i	i
Cc1cccc(Cc2nc3ccccc3[nH]2)c1	i	i	i	i	i
COC(=O)c1ccc2c(c1)C(C)(C)C(/C=C/c1ccc(O)cc1)=[N+]2C	i	i	i	i	99
O=C(Nc1nc(-c2ccccn2)cs1)c1ccco1	i	i	i	i	i
C=CCn1c(SCc2nc3sc(C(=O)O)c(C)c3c(=O)[nH]2)nnc1-c1ccc(F)cc1	i	i	i	i	i
O=C(NC1CCN(Cc2ccccc2)CC1)C(NS(=O)(=O)c1cccc2nsnc12)c1ccccc1 (stereo not drawn)	i	i	i	i	i
O=C(Nc1ccc(N2CCCC2)cc1)c1cc(Cl)ccc1Cl	i	53	90	i	i
CCCCCCCCCCCC1=C(O)C(=O)C=C(O)C1=O	71.2	i	i	i	i
O=C(Cc1cccs1)OCC(=O)c1ccco1	i	65.2	i	i	70.4
COc1cc(/C=N/NC(=O)CNc2n[nH]c(=O)[nH]c2=O)ccc1O	i	i	i	i	i
COc1cc(/C=C(\C#N)C(=O)Nc2cccc(C(=O)O)c2)ccc1OCc1ccc(Cl)cc1	i	i	58.8	85.5	i
N#C/C(=C\c1coc2ccc(O)cc2c1=O)C(=O)Nc1nc2ccccc2s1	i	84	i	i	i
Cc1ccc(Cl)c2c1=NC(=O)C=2c1[nH]c(=S)[nH]c1O	i	i	i	i	i
C=CCn1c(N)c(C(=O)NCC2CCCO2)c2nc3ccccc3nc21 (stereo not drawn)	i	i	43.9	i	i
CC1=NOC(=O)/C1=C\c1ccc(-c2ccc(Cl)cc2Cl)o1	i	91	53	i	i
Cn1c(=O)c(N)c2c3c(c(Br)ccc31)C(=O)c1ccccc1-2	i	155	i	i	i
CCc1ccc(N=C2NC(=O)/C(=C/c3cc(Br)c(OCC(=O)O)c(OC)c3)S2)cc1	59	i	i	97	i
O=C(CCl)Nc1cccc(S(=O)(=O)NC2=NCCC2)c1	i	i	i	i	i
CC(CCC(C)C(C)(C)C)[C@@H]1CC[C@H]2C3C[C@H](OS(O)(=S)=S)[C@H]4C[C@H](OS(O)(=S)=S)[C@@H](OS(O)(=S)=S)C[C@]4(C)[C@H]3CC[C@]12C (stereo partly drawn) (tested in a mixture with another compound)	81.2	i	45.2	i	i
SMILES	LMPTP block	DNMT1 inh	SUMO1-SIM PPI	STEP block	Scp1 inh
Cc1nccn1-c1ccc(C=O)cc1	i	i	i	i	i
O=C(O)c1cn(C2CC2)c2cc(N3CCN(S(=O)(=O)c4ccc5c(c4)OCCO5)CC3)c(F)cc2c1=O	65	i	i	i	i
CC1(C)CC(NC(=O)c2cccc(S(=O)(=O)Nc3cccc(Cl)c3)c2)CC(C)(C)N1	i	i	i	i	i
CCOC(=O)c1cc(-c2ccc(/C=C3/C(=O)NC(=O)C(C#N)=C3C)o2)ccc1Cl	i	i	i	i	81
O=S(=O)(c1cccc(COc2c(Cl)cccc2Cl)c1)N1CCOCC1	i	i	i	i	i
Cc1ccc(S(=O)(=O)N2CCN(C(=O)c3cc4c(s3)CCCC4)CC2)cc1	i	i	i	i	i
Cc1cccc(NC(=O)CN2C(=O)N/C(=C/c3ccc(C)s3)C2=O)c1	i	i	i	i	i
Nc1nc(SCC(=O)c2cc3ccccc3o2)n[nH]1	i	i	40	i	i
COc1ccc(OC(C)C(=O)NC(C)c2ccccc2)cc1 (stereo not drawn)	i	i	i	i	i
COc1ccc(CNC(=O)c2cc3cc(OC)ccc3oc2=O)cc1	i	i	i	i	i
CN1CCN(C2=C(Cl)C(=O)c3ccccc3C2=O)CC1	i	87	62	i	i
O=C1C(Nc2ccccc2)=C/C(=N/S(=O)(=O)c2cccs2)c2ccccc21	i	67.7	i	i	i

Bioassay records (PubChem BioAssay)
